Assay results published in publication PMC6978834 (ACS Central Science, 2019).

Experiments:
P. falciparum NF54 = format: cell-based; settings: Plasmodium falciparum, NF54, read-out: IC50 P. falciparum proliferation
In short: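 Asynchronous asexual P. falciparum NF54 cultures grown by a standard protocol. Proliferation IC50 determined with DHA as positive and DMSO as negative control. Values are mean IC50 ± SD of at least two independent experiments run in triplicate.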

[1] = test system: P. falciparum NF54 synchronized asexual parasites; experiment: Stage-specificity during the asexual cell cycle; format: cell-based, Plasmodium falciparum; settings: 6 h; data not shown
In short: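 NF54 synchronized to 0–3 hpi by gelatin flotation, then 5% D-sorbitol 3 h later. Plated at 2% hematocrit, 0.5% starting parasitemia. 6 h exposure at 1×, 3× or 10× IC50 starting at 0, 6, 12, 18, 24, 30, 36 or 42 hpi, then cells washed in RPMI and recultured. Giemsa-smear parasitemia at 72 h post-synchronization; survival relative to DMSO. Three independent experiments, one well each; unpaired t test versus DMSO.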

SMILES: C[C@H]1[C@@H](O)O[C@@H]2O[C@@]3(C)CC[C@H]4[C@H](C)CC[C@@H]1[C@@]24OO3 [dihydroartemisinin (DHA), dihydroartemisinin]
- IC50 (P. falciparum NF54): 5 ± 1 nM

SMILES: Clc1ccc2c(N3CCN(CCCN4CCN(c5ccnc6cc(Cl)ccc56)CC4)CC3)ccnc2c1 [piperaquine]
- activity on the ring stages [1]: not active
